Results: publication PMC7181426 (Clinical Drug Investigation, 2020)
Values joined by “and” are separate entries in the source; they are usually repeats but may differ in a detail not shown here. Equal entries are not always repeated. Marks after values point to notes of the source that are not given here.

Assays:
[1] = cited from earlier work
[2] = Safety: treatment-emergent adverse events, multiple-dose study; assay type: in vivo, human; conditions: for Alanine aminotransferase increased / Any TEAE / Aspartate aminotransferase increased / Blood creatinine phosphokinase increased / Diarrhea / Feeling abnormal / Headache / Hot flush / Malaise / Neutrophil count decreased / Rash / White blood cell count increased: Japanese
Method in brief: (§1)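 Adverse events were monitored throughout the study in subjects randomized 3:1 to test compound or placebo. Single-dose subjects were discharged on day 3 and returned on day 7; twice-daily subjects were discharged on day 10 and returned on day 13. Events were coded by System Organ Class and preferred term (MedDRA 12.1). The investigator assessed relatedness and graded severity as mild, moderate or severe.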

[3] = system: SULT2A1, nicotinamide N-methyltransferase; conditions: cited from earlier work
[4] = Safety: treatment-emergent adverse events, single-dose study; assay type: in vivo, human
Method in brief: as §1

[5] = single- and multiple-dose studies
[6] = Caucasian, single dose 20 mg (n = 6)
[7] = Caucasian, single dose 60 mg (n = 6)
[8] = Caucasian, single dose 200 mg (n = 6)
[9] = Japanese, single dose 20 mg (n = 6)
[10] = Japanese, single dose 60 mg (n = 6)
[11] = Japanese, single dose 200 mg (n = 6)

## NC(=O)c1cnc2[nH]ccc2c1N[C@@H]1[C@@H]2CC3C[C@H]1C[C@@](O)(C3)C2 [peficitinib, Peficitinib]
[1]; healthy, fasted, mainly Caucasian men, 3–30 mg ref 11
  median tmax: 1 h
[1]; multiple twice-daily dosing (30–200 mg twice daily), USA ref 11
  attainment of steady-state plasma levels by: ≤ 3 days
[1]; primarily Caucasian population in the USA, single oral doses of 30–200 mg ref 11
  cumulative amounts excreted unchanged in urine, range: 3.9 to 22.1 mg
[2]; 10 mg bid for 7 days (n = 6)
  Alanine aminotransferase increased: 1 (16.7)^b n (%)
  Any TEAE: 2 (33.3) n (%)
  Aspartate aminotransferase increased: 1 (16.7)^b n (%)
  Blood creatinine phosphokinase increased: 1 (16.7)^b n (%)
  Diarrhea: 0 n (%)
  Feeling abnormal: 1 (16.7)^b n (%)
  Headache: 1 (16.7)^b n (%)
  Hot flush: 1 (16.7)^b n (%)
  Malaise: 0 n (%)
  Neutrophil count decreased: 0 n (%)
  Rash: 0 n (%)
  White blood cell count increased: 1 (16.7)^b n (%)
[2]; 30 mg bid for 7 days (n = 6)
  Alanine aminotransferase increased: 0 n (%)
  Any TEAE: 3 (50.0) n (%)
  Aspartate aminotransferase increased: 0 n (%)
  Blood creatinine phosphokinase increased: 0 n (%)
  Diarrhea: 1 (16.7)^b n (%)
  Feeling abnormal: 0 n (%)
  Headache: 0 n (%)
  Hot flush: 0 n (%)
  Malaise: 0 n (%)
  Neutrophil count decreased: 0 n (%)
  Rash: 1 (16.7)^b n (%)
  White blood cell count increased: 2 (33.3)^d n (%)
[2]; 100 mg bid for 7 days (n = 6)
  Alanine aminotransferase increased: 1 (16.7)^b n (%)
  Any TEAE: 4 (66.7) n (%)
  Aspartate aminotransferase increased: 0 n (%)
  Blood creatinine phosphokinase increased: 0 n (%)
  Diarrhea: 0 n (%)
  Feeling abnormal: 0 n (%)
  Headache: 0 n (%)
  Hot flush: 0 n (%)
  Malaise: 0 n (%)
  Neutrophil count decreased: 3 n (%) and 3 (50.0)^b n (%)
  Rash: 0 n (%)
  White blood cell count increased: 0 n (%)
[2]; doses up to 200 mg daily for 7 days, healthy Japanese subjects
  tolerability: well tolerated
[2]; [5]
  serious TEAEs or TEAEs resulting in discontinuation: no serious TEAEs or TEAEs resulting in discontinuation
  severity of TEAEs: mild
[2]; three subjects receiving 100 mg twice daily
  Neutrophil counts recovered by: ≤ 8 days
[3]
  metabolizing enzymes: metabolized by the sulfotransferase (SULT) isoenzyme, SULT2A1, and the methyltransferase isoenzyme, nicotinamide N-methyltransferase
[4]; [6]
  Any TEAE: 0 n (%)
  Blood potassium increased: 0 n (%)
  Diarrhea: 0 n (%)
  White blood cell count increased: 0 n (%)
[4]; [7]
  Any TEAE: 1 (16.7) n (%)
  Blood potassium increased: 0 n (%)
  Diarrhea: 1 (16.7)^b n (%)
  White blood cell count increased: 0 n (%)
[4]; [8]
  Any TEAE: 0 n (%)
  Blood potassium increased: 0 n (%)
  Diarrhea: 0 n (%)
  White blood cell count increased: 0 n (%)
[4]; [9]
  Any TEAE: 1 (16.7) n (%)
  Blood potassium increased: 1 (16.7)^b n (%)
  Diarrhea: 0 n (%)
  White blood cell count increased: 0 n (%)
[4]; [10]
  Any TEAE: 2 (33.3) n (%)
  Blood potassium increased: 0 n (%)
  Diarrhea: 0 n (%)
  White blood cell count increased: 2 (33.3) n (%)
[4]; [11]
  Any TEAE: 1 (16.7) n (%)
  Blood potassium increased: 0 n (%)
  Diarrhea: 0 n (%)
  White blood cell count increased: 1 (16.7) n (%)
